pIC50: −log10 of the molar value. Calls of active or inactive are those of the source. The rule behind the calls is not given here.
What was measured:
MKN-74 [1] = assay: Induction of apoptosis in human MKN74 cells assessed as necrotic cells at 1 uM incubated for 72 hrs by Annexin-V-FITC/propidium iodide staining-based flow cytometric analysis (reference value: 6.29%); format: functional
MKN-74 [2] = assay: Induction of apoptosis in human MKN74 cells assessed as necrotic cells at 0.3 uM incubated for 72 hrs by Annexin-V-FITC/propidium iodide staining-based flow cytometric analysis (reference value: 6.29%); format: functional
[3] = molecular target: Vascular endothelial growth factor receptor 2 (Homo sapiens, UniProt P35968); assay: Inhibition of N-terminal GST fused human VEGFR2 cytoplasmic domain (790 to 1356 (end) residues) expressed in baculovirus expression system using FAM-labeled peptide and ATP as substrate preincubated for 10 mins followed by substrate addition measured after 1 hr by mobility shift assay
[4] = molecular target: Vascular endothelial growth factor receptor 1 (Homo sapiens, UniProt P17948); assay: Inhibition of GST-tagged human recombinant VEGFR1 cytoplasmic domain (781 to 1338 residues) expressed in baculovirus expression system using FAM-labeled peptide and ATP as substrate preincubated for 10 mins followed by substrate addition measured after 1 hr by mobility shift assay
[5] = molecular target: Proto-oncogene tyrosine-protein kinase Src (Homo sapiens, UniProt P12931); assay: Inhibition of SRC (unknown origin) using FAM-labeled peptide and ATP as substrate preincubated for 10 mins followed by substrate addition measured after 1 hr by mobility shift assay
[6] = molecular target: Tyrosine-protein kinase Lyn (Homo sapiens, UniProt P07948); assay: Inhibition of LYN (unknown origin) using FAM-labeled peptide and ATP as substrate preincubated for 10 mins followed by substrate addition measured after 1 hr by mobility shift assay
[7] = molecular target: Cyclin-dependent kinase 4 (Homo sapiens, UniProt P11802); assay: Inhibition of CDK4 (unknown origin) using FAM-labeled peptide and ATP as substrate preincubated for 10 mins followed by substrate addition measured after 1 hr by mobility shift assay
[8] = molecular target: T1, Serine/threonine-protein kinase Chk1 (Homo sapiens, UniProt O14757); assay: Inhibition of CHK (unknown origin) using FAM-labeled peptide and ATP as substrate preincubated for 10 mins followed by substrate addition measured after 1 hr by mobility shift assay
T1 sequence (O14757 whole entry): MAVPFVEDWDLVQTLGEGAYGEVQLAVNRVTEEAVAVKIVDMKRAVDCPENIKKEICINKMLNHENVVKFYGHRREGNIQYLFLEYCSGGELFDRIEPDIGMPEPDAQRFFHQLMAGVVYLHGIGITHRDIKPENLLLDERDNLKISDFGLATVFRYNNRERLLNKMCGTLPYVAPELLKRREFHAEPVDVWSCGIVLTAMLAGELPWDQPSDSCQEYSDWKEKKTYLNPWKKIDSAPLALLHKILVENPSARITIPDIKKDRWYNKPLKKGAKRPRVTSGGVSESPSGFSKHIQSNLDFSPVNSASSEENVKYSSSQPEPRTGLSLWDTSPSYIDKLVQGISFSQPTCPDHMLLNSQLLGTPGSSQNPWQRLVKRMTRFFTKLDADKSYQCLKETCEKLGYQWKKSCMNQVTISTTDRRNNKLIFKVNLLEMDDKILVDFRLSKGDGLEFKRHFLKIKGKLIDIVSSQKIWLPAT

[9] = molecular target: Cyclin-dependent kinase 2 (Homo sapiens, UniProt P24941); assay: Inhibition of CDK2 (unknown origin) at 1 uM using FAM-labeled peptide and ATP as substrate preincubated for 10 mins followed by substrate addition measured after 1 hr by mobility shift assay
[10] = molecular target: T2, Serine/threonine-protein kinase Chk1 (Homo sapiens) (UniProt O14757); assay: Inhibition of CHK (unknown origin) at 1 uM using FAM-labeled peptide and ATP as substrate preincubated for 10 mins followed by substrate addition measured after 1 hr by mobility shift assay
T2 sequence (whole entry): T1 sequence (O14757 whole entry)

HT-29 [11] = assay: Inhibition of receptor tyrosine kinase in human HT-29 cells assessed as reduction in AKT phosphorylation at Ser473 residue after 24 hrs by Western blotting analysis; format: cell-based
Summary of the method: (§1)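 Cells cultured overnight, then treated with compound at different concentrations for 24 h. About 1×10⁶ cells harvested and immunoblotted for p-AKT (Ser473), AKT, p-ERK (Thr202/Tyr204), ERK, with GAPDH as loading control. Detection by chemiluminescence and gel imaging. Blots shown are representative of several experiments.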

HT-29 [12] = assay: Inhibition of receptor tyrosine kinase in human HT-29 cells assessed as reduction in ERK phosphorylation at Thr202/Tyr204 residues at 3 uM after 24 hrs by Western blotting analysis; format: cell-based; summary of the method: as §1
HepG2 [13] = assay: Inhibition of receptor tyrosine kinase in human HepG2 cells assessed as reduction in ERK phosphorylation at Thr202/Tyr204 residues at 3 uM after 24 hrs by Western blotting analysis; format: cell-based; summary of the method: as §1
HepG2 [14] = assay: Inhibition of colony formation in human HepG2 cells measured after 14 days by crystal violet staining-based assay; format: functional, cell-based
Summary of the method: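 Cells plated and exposed to test agent at a range of concentrations for 14 days, then colonies counted. Colony formation expressed relative to vehicle-treated cells as mean ± SEM. Significance versus vehicle by unpaired two-tailed Student's t-test.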

MKN-74 [15] = assay: Induction of apoptosis in human MKN74 cells incubated for 72 hrs by Annexin-V-FITC/propidium iodide staining-based flow cytometric analysis; format: functional, cell-based
HT-29 [16] = assay: Induction of apoptosis in human HT-29 cells assessed as late apoptotic cells at 0.3 uM incubated for 72 hrs by Annexin-V-FITC/propidium iodide staining-based flow cytometric analysis (reference value: 6.12%); format: functional
HT-29 [17] = assay: Induction of apoptosis in human HT-29 cells assessed as late apoptotic cells at 3 uM incubated for 72 hrs by Annexin-V-FITC/propidium iodide staining-based flow cytometric analysis (reference value: 6.12%); format: functional
MKN-74 [18] = assay: Induction of apoptosis in human MKN74 cells assessed as early apoptotic cells at 0.3 uM incubated for 72 hrs by Annexin-V-FITC/propidium iodide staining-based flow cytometric analysis (reference value: 1.98%); format: functional
MKN-74 [19] = assay: Induction of apoptosis in human MKN74 cells assessed as early apoptotic cells at 1 uM incubated for 72 hrs by Annexin-V-FITC/propidium iodide staining-based flow cytometric analysis (reference value: 1.98%); format: functional
MKN-74 [20] = assay: Induction of apoptosis in human MKN74 cells assessed as early apoptotic cells at 3 uM incubated for 72 hrs by Annexin-V-FITC/propidium iodide staining-based flow cytometric analysis (reference value: 1.98%); format: functional
HepG2 [21] = assay: Induction of apoptosis in human HepG2 cells assessed as late apoptotic cells at 3 uM incubated for 72 hrs by Annexin-V-FITC/propidium iodide staining-based flow cytometric analysis (reference value: 2.89%); format: functional
HUVEC = assay: Induction of apoptosis in human HUVEC cells assessed as early apoptotic cells at 1 uM incubated for 48 hrs by Annexin-V-FITC/propidium iodide staining-based flow cytometric analysis (reference value: 3.63%); format: functional
[22] = Half life in human liver microsomes; format: ADME, Microsome
[23] = Intrinsic clearance in human liver microsomes; format: ADME, Microsome; conditions: read-out: CLH
MKN-74 [24] = assay: Induction of apoptosis in human MKN74 cells assessed as viable cells at 3 uM incubated for 72 hrs by Annexin-V-FITC/propidium iodide staining-based flow cytometric analysis (reference value: 76.84%); format: functional; conditions: MKN-74, 72 h, read-out: Activity

Cyclin-dependent kinase 4, sequence (P11802 whole entry): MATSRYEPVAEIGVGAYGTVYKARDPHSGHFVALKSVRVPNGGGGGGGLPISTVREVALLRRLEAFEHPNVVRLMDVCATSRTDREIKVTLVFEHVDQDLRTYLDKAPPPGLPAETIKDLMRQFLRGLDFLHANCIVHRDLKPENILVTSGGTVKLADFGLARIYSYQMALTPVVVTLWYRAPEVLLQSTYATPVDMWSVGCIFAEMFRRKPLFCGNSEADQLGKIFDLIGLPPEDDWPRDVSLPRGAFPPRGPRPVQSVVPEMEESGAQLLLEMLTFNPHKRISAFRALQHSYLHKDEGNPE
Proto-oncogene tyrosine-protein kinase Src, sequence (P12931 2-536 limits assumed): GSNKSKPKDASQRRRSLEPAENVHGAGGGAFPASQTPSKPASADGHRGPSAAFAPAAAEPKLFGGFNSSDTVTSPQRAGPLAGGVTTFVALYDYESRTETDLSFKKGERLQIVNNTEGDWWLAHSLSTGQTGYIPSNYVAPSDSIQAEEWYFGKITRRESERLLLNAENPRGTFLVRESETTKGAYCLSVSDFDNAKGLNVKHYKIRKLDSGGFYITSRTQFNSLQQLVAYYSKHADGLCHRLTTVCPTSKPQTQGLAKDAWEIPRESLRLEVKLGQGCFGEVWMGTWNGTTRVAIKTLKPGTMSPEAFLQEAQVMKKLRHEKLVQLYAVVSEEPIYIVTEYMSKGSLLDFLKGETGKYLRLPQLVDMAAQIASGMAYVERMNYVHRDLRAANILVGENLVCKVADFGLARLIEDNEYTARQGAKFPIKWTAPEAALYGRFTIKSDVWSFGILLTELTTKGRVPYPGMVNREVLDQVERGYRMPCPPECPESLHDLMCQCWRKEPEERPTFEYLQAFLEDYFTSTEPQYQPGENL
Vascular endothelial growth factor receptor 2, sequence (P35968 whole entry, the tested form may be a part): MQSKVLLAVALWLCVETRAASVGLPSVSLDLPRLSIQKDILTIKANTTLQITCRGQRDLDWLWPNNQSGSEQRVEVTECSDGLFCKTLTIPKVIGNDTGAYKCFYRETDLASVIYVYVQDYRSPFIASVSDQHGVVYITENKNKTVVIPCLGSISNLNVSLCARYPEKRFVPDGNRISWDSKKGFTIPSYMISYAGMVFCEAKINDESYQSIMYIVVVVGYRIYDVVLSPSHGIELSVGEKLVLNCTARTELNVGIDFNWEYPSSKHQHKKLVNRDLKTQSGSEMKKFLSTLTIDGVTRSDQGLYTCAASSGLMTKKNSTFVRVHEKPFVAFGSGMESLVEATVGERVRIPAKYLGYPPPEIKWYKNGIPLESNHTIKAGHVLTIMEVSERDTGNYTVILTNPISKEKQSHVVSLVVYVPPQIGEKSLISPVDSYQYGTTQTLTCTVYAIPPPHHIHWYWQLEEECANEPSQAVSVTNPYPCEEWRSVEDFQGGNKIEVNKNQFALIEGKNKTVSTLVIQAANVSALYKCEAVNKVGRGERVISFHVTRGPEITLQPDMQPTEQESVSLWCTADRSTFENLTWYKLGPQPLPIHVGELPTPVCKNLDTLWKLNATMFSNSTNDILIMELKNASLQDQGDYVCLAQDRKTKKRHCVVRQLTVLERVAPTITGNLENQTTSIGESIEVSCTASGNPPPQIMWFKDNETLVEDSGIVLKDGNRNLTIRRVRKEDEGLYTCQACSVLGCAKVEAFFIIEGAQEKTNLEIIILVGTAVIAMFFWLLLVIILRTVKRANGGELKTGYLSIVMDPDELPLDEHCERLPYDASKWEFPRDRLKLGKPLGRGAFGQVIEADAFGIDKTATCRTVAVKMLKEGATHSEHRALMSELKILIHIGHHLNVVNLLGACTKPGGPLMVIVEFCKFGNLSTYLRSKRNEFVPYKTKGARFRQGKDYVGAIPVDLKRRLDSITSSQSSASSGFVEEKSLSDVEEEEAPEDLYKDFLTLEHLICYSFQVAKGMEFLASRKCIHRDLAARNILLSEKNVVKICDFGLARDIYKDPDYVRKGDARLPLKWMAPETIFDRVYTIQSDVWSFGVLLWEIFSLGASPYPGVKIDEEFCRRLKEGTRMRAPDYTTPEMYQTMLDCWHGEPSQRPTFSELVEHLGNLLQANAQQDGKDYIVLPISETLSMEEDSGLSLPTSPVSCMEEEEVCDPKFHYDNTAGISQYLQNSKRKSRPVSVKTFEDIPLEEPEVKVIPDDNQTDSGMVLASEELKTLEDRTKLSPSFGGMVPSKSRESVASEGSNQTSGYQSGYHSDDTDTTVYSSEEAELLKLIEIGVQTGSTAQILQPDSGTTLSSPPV
Tyrosine-protein kinase Lyn, sequence (P07948 whole entry): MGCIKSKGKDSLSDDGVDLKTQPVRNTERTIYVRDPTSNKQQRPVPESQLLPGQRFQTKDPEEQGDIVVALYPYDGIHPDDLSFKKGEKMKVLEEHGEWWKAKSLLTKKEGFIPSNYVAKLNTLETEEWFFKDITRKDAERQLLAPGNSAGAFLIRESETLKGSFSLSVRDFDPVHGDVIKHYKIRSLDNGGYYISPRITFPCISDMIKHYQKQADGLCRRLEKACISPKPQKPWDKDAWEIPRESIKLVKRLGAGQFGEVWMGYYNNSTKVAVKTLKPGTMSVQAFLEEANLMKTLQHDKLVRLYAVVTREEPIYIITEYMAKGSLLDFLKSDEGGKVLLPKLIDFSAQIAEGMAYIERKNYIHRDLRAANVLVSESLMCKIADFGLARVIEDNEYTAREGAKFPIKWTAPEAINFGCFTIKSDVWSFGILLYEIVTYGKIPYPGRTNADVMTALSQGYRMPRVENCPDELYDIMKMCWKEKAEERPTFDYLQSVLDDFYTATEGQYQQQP
Vascular endothelial growth factor receptor 1, sequence (P17948 whole entry, the tested form may be a part): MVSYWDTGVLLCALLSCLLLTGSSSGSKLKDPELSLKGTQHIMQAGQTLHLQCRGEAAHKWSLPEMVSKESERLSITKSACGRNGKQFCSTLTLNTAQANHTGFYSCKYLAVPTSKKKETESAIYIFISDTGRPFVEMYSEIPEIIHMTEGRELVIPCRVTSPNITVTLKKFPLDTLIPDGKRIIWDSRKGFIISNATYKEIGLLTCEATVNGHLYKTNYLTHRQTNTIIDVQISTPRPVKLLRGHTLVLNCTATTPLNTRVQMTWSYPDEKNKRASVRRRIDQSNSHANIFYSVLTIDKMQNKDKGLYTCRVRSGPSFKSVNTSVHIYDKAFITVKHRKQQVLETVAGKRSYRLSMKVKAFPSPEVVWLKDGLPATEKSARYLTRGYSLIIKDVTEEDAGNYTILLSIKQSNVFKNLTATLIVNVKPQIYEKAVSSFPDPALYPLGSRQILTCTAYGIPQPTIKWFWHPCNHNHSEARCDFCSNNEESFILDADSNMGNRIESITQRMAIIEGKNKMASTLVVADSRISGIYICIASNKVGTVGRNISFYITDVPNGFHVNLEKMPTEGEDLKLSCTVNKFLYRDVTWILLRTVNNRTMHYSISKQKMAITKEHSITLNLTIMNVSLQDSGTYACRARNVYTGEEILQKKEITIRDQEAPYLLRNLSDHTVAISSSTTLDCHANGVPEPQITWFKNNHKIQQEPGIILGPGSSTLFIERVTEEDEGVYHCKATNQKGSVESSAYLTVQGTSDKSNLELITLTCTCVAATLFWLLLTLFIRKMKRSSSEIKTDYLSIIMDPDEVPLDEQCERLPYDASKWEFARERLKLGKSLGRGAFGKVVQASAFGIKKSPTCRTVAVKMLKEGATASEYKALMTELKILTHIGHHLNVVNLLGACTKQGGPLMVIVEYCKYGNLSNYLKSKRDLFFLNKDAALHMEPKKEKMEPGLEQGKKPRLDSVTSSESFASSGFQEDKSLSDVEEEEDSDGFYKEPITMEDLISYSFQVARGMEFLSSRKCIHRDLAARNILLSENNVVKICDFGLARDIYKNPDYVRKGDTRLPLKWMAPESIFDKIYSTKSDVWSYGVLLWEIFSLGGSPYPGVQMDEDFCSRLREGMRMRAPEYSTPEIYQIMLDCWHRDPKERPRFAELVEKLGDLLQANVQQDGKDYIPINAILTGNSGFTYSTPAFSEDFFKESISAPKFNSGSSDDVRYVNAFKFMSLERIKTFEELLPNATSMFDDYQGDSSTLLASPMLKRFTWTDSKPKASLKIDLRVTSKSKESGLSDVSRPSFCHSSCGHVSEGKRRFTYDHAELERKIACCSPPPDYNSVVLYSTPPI

COC(=O)c1ccc2c(c1)NC(=O)/C2=C(\Nc1ccc(-n2c(C)ccc2CN2CCN(C)CC2)cc1)c1ccccc1
Activity (MKN-74 [1]): 4.52% | Activity (MKN-74 [2]): 6.48% | pIC50 [3]: 8.19 | pIC50 [4]: 7.51 | pIC50 [5]: 6.75 | pIC50 [6]: 7.80 | pIC50 [7]: < 6.00 | pIC50 [8]: < 6.00 | inhibition [9]: inactive | inhibition [10]: inactive | inhibition (HT-29 [11]): Dose-dependent effect | inhibition (HT-29 [12]): Active | inhibition (HepG2 [13]): Active | inhibition (HepG2 [14]): Dose-dependent effect | Activity (MKN-74 [15]): Dose-dependent effect | Activity (HT-29 [16]): 11.99% | Activity (HT-29 [17]): 88.27% | Activity (MKN-74 [18]): 2.41% | Activity (MKN-74 [19]): 5.73% | Activity (MKN-74 [20]): 8.01% | Activity (HepG2 [21]): 64.56% | Activity (HUVEC): 3.58% | half-life [22]: 21.2 min | CLint scaled [23]: 82 mL/min/kg | viability at 3 µM (MKN-74 [24]): 8.53%
